Source: ChEMBL document CHEMBL4689842, “EUbOPEN Chemogenomics Library wave 1” (2021)

System: HEK-293T
Assay: Multiplex assay against HEK293T;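 on Population Tubulin-Different-Phenotype (%): share of the cells with healthy nuclei that show this phenotype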
Type: toxicity, cell-based
Conditions: human
In short: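 Hoechst33342, BioTracker Green Microtubule Cytoskeleton Dye, MitoTracker Red and Annexin V Alexa Fluor 680 were added to live cells at seeding, and imaging on a CQ1 microscope at 37°C and 5% CO2 followed compound addition. Gating by CellPathfinder machine learning separated cells into Hoechst high-intensity objects or normal cells, then normal cells into healthy, pyknosed or fragmented nuclei, then pyknosed cells into mitotic or apoptotic. Per cents of healthy-nucleus cells are reported for the tubulin, mitochondrial-mass and membrane-permeability phenotypes.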

[1] = 12 h, 1 µM, compound concentration 1 uM, replicate 1
[2] = 12 h, 1 µM, compound concentration 1 uM, replicate 2
[3] = 12 h, 10 µM, compound concentration 10 uM, replicate 1
[4] = 12 h, 10 µM, compound concentration 10 uM, replicate 2
[5] = 24 h, 1 µM, compound concentration 1 uM, replicate 1
[6] = 24 h, 1 µM, compound concentration 1 uM, replicate 2
[7] = 24 h, 10 µM, compound concentration 10 uM, replicate 1
[8] = 24 h, 10 µM, compound concentration 10 uM, replicate 2
[9] = 48 h, 1 µM, compound concentration 1 uM, replicate 1
[10] = 48 h, 1 µM, compound concentration 1 uM, replicate 2
[11] = 48 h, 10 µM, compound concentration 10 uM, replicate 1
[12] = 48 h, 10 µM, compound concentration 10 uM, replicate 2

COC(=N)c1nc2ccc3ncnc(Nc4ccc(OC)cc4F)c3c2s1
Population Apoptotic (%) [1]: 15%
Population Fragmented Nuclei (%) [1]: 16%
Population Healthy Nuclei (%) [1]: 53%
Population Hoechst High Intensity Objects (%) [1]: 21%
Population Membrane Permeable-Phenotype (%) [1]: 3%
Population Mitochondria Different-Phenotype (%) [1]: 12%
Population Mitotic Cells (%) [1]: 84%
Population Normal (%) [1]: 78%
Population Pyknosed Nuclei (%) [1]: 29%
Population Tubulin-Different-Phenotype (%) [1]: 5%
Total Cell Count [1]: 546
Population Apoptotic (%) [2]: 24%
Population Fragmented Nuclei (%) [2]: 4%
Population Healthy Nuclei (%) [2]: 87%
Population Hoechst High Intensity Objects (%) [2]: 5%
Population Membrane Permeable-Phenotype (%) [2]: 0%
Population Mitochondria Different-Phenotype (%) [2]: 21%
Population Mitotic Cells (%) [2]: 75%
Population Normal (%) [2]: 94%
Population Pyknosed Nuclei (%) [2]: 7%
Population Tubulin-Different-Phenotype (%) [2]: 9%
Total Cell Count [2]: 1072
Population Apoptotic (%) [3]: 19%
Population Fragmented Nuclei (%) [3]: 10%
Population Healthy Nuclei (%) [3]: 66%
Population Hoechst High Intensity Objects (%) [3]: 10%
Population Mitochondria Different-Phenotype (%) [3]: 6%
Population Mitotic Cells (%) [3]: 80%
Population Normal (%) [3]: 89%
Population Pyknosed Nuclei (%) [3]: 22%
Population Tubulin-Different-Phenotype (%) [3]: 4%
Total Cell Count [3]: 552
Population Apoptotic (%) [4]: 4%
Population Fragmented Nuclei (%) [4]: 6%
Population Healthy Nuclei (%) [4]: 88%
Population Hoechst High Intensity Objects (%) [4]: 3%
Population Membrane Permeable-Phenotype (%) [4]: 2%
Population Mitochondria Different-Phenotype (%) [4]: 8%
Population Mitotic Cells (%) [4]: 95%
Population Normal (%) [4]: 96%
Population Pyknosed Nuclei (%) [4]: 5%
Population Tubulin-Different-Phenotype (%) [4]: 6%
Total Cell Count [4]: 1236
Population Apoptotic (%) [5]: 19%
Population Fragmented Nuclei (%) [5]: 14%
Population Healthy Nuclei (%) [5]: 71%
Population Hoechst High Intensity Objects (%) [5]: 11%
Population Membrane Permeable-Phenotype (%) [5]: 3%
Population Mitochondria Different-Phenotype (%) [5]: 7%
Population Mitotic Cells (%) [5]: 80%
Population Normal (%) [5]: 88%
Population Pyknosed Nuclei (%) [5]: 13%
Population Tubulin-Different-Phenotype (%) [5]: 12%
Total Cell Count [5]: 573
Population Apoptotic (%) [6]: 17%
Population Healthy Nuclei (%) [6]: 82%
Population Hoechst High Intensity Objects (%) [6]: 5%
Population Mitochondria Different-Phenotype (%) [6]: 4%
Population Mitotic Cells (%) [6]: 82%
Population Normal (%) [6]: 94%
Population Pyknosed Nuclei (%) [6]: 2%
Population Tubulin-Different-Phenotype (%) [6]: 19%
Total Cell Count [6]: 1668
Population Apoptotic (%) [7]: 16%
Population Fragmented Nuclei (%) [7]: 9%
Population Healthy Nuclei (%) [7]: 82%
Population Hoechst High Intensity Objects (%) [7]: 8%
Population Membrane Permeable-Phenotype (%) [7]: 7%
Population Mitochondria Different-Phenotype (%) [7]: 2%
Population Mitotic Cells (%) [7]: 83%
Population Normal (%) [7]: 91%
Population Pyknosed Nuclei (%) [7]: 8%
Population Tubulin-Different-Phenotype (%) [7]: 8%
Total Cell Count [7]: 657
Population Apoptotic (%) [8]: 4%
Population Fragmented Nuclei (%) [8]: 20%
Population Healthy Nuclei (%) [8]: 77%
Population Hoechst High Intensity Objects (%) [8]: 3%
Population Membrane Permeable-Phenotype (%) [8]: 4%
Population Mitotic Cells (%) [8]: 95%
Population Normal (%) [8]: 96%
Population Pyknosed Nuclei (%) [8]: 2%
Population Tubulin-Different-Phenotype (%) [8]: 5%
Total Cell Count [8]: 2058

CN1C2CCC1CC(OC(c1ccc(F)cc1)c1ccc(F)cc1)C2.Cl (stereo not given)
Population Apoptotic (%) [1]: 50%
Population Fragmented Nuclei (%) [1]: 12%
Population Healthy Nuclei (%) [1]: 27%
Population Hoechst High Intensity Objects (%) [1]: 12%
Population Membrane Permeable-Phenotype (%) [1]: 2%
Population Mitochondria Different-Phenotype (%) [1]: 84%
Population Mitotic Cells (%) [1]: 50%
Population Normal (%) [1]: 87%
Population Pyknosed Nuclei (%) [1]: 60%
Population Tubulin-Different-Phenotype (%) [1]: 58%
Total Cell Count [1]: 303
Population Apoptotic (%) [2]: 18%
Population Fragmented Nuclei (%) [2]: 2%
Population Healthy Nuclei (%) [2]: 43%
Population Hoechst High Intensity Objects (%) [2]: 3%
Population Membrane Permeable-Phenotype (%) [2]: 18%
Population Mitochondria Different-Phenotype (%) [2]: 35%
Population Mitotic Cells (%) [2]: 81%
Population Normal (%) [2]: 96%
Population Pyknosed Nuclei (%) [2]: 54%
Population Tubulin-Different-Phenotype (%) [2]: 56%
Total Cell Count [2]: 252
Population Apoptotic (%) [3]: 80%
Population Fragmented Nuclei (%) [3]: 9%
Population Healthy Nuclei (%) [3]: 25%
Population Hoechst High Intensity Objects (%) [3]: 13%
Population Membrane Permeable-Phenotype (%) [3]: 1%
Population Mitochondria Different-Phenotype (%) [3]: 100%
Population Mitotic Cells (%) [3]: 19%
Population Normal (%) [3]: 86%
Population Pyknosed Nuclei (%) [3]: 65%
Population Tubulin-Different-Phenotype (%) [3]: 98%
Total Cell Count [3]: 280
Population Apoptotic (%) [4]: 63%
Population Fragmented Nuclei (%) [4]: 3%
Population Healthy Nuclei (%) [4]: 21%
Population Hoechst High Intensity Objects (%) [4]: 6%
Population Membrane Permeable-Phenotype (%) [4]: 2%
Population Mitochondria Different-Phenotype (%) [4]: 92%
Population Mitotic Cells (%) [4]: 36%
Population Normal (%) [4]: 93%
Population Pyknosed Nuclei (%) [4]: 74%
Population Tubulin-Different-Phenotype (%) [4]: 95%
Total Cell Count [4]: 201
Population Apoptotic (%) [5]: 48%
Population Fragmented Nuclei (%) [5]: 15%
Population Healthy Nuclei (%) [5]: 19%
Population Hoechst High Intensity Objects (%) [5]: 14%
Population Membrane Permeable-Phenotype (%) [5]: 10%
Population Mitochondria Different-Phenotype (%) [5]: 76%
Population Mitotic Cells (%) [5]: 51%
Population Normal (%) [5]: 85%
Population Pyknosed Nuclei (%) [5]: 64%
Total Cell Count [5]: 295
Population Apoptotic (%) [6]: 22%
Population Fragmented Nuclei (%) [6]: 4%
Population Healthy Nuclei (%) [6]: 49%
Population Hoechst High Intensity Objects (%) [6]: 1%
Population Membrane Permeable-Phenotype (%) [6]: 12%
Population Mitochondria Different-Phenotype (%) [6]: 35%
Population Mitotic Cells (%) [6]: 77%
Population Normal (%) [6]: 98%
Population Pyknosed Nuclei (%) [6]: 46%
Population Tubulin-Different-Phenotype (%) [6]: 64%
Total Cell Count [6]: 305
Population Apoptotic (%) [7]: 79%
Population Fragmented Nuclei (%) [7]: 16%
Population Healthy Nuclei (%) [7]: 13%
Population Hoechst High Intensity Objects (%) [7]: 20%
Population Membrane Permeable-Phenotype (%) [7]: 3%
Population Mitochondria Different-Phenotype (%) [7]: 100%
Population Mitotic Cells (%) [7]: 20%
Population Normal (%) [7]: 79%
Population Pyknosed Nuclei (%) [7]: 70%
Population Tubulin-Different-Phenotype (%) [7]: 96%
Total Cell Count [7]: 292
Population Apoptotic (%) [8]: 88%
Population Fragmented Nuclei (%) [8]: 3%
Population Healthy Nuclei (%) [8]: 28%
Population Hoechst High Intensity Objects (%) [8]: 7%
Population Membrane Permeable-Phenotype (%) [8]: 1%
Population Mitochondria Different-Phenotype (%) [8]: 96%
Population Mitotic Cells (%) [8]: 11%
Population Normal (%) [8]: 92%
Population Pyknosed Nuclei (%) [8]: 67%
Population Tubulin-Different-Phenotype (%) [8]: 86%
Total Cell Count [8]: 190
Population Apoptotic (%) [9]: 47%
Population Fragmented Nuclei (%) [9]: 20%
Population Healthy Nuclei (%) [9]: 21%
Population Hoechst High Intensity Objects (%) [9]: 19%
Population Membrane Permeable-Phenotype (%) [9]: 7%
Population Mitochondria Different-Phenotype (%) [9]: 53%
Population Mitotic Cells (%) [9]: 52%
Population Normal (%) [9]: 80%
Population Pyknosed Nuclei (%) [9]: 58%
Population Tubulin-Different-Phenotype (%) [9]: 67%
Total Cell Count [9]: 329
Population Apoptotic (%) [10]: 11%
Population Fragmented Nuclei (%) [10]: 4%
Population Healthy Nuclei (%) [10]: 77%
Population Hoechst High Intensity Objects (%) [10]: 2%
Population Membrane Permeable-Phenotype (%) [10]: 15%
Population Mitochondria Different-Phenotype (%) [10]: 15%
Population Mitotic Cells (%) [10]: 89%
Population Normal (%) [10]: 97%
Population Pyknosed Nuclei (%) [10]: 18%
Population Tubulin-Different-Phenotype (%) [10]: 52%
Total Cell Count [10]: 565
Population Apoptotic (%) [11]: 78%
Population Fragmented Nuclei (%) [11]: 21%
Population Healthy Nuclei (%) [11]: 8%
Population Hoechst High Intensity Objects (%) [11]: 21%
Population Membrane Permeable-Phenotype (%) [11]: 0%
Population Mitochondria Different-Phenotype (%) [11]: 100%
Population Mitotic Cells (%) [11]: 21%
Population Normal (%) [11]: 78%
Population Pyknosed Nuclei (%) [11]: 69%
Population Tubulin-Different-Phenotype (%) [11]: 95%
Total Cell Count [11]: 285
Population Apoptotic (%) [12]: 75%
Population Fragmented Nuclei (%) [12]: 9%
Population Healthy Nuclei (%) [12]: 55%
Population Hoechst High Intensity Objects (%) [12]: 10%
Population Membrane Permeable-Phenotype (%) [12]: 1%
Population Mitochondria Different-Phenotype (%) [12]: 96%
Population Mitotic Cells (%) [12]: 24%
Population Normal (%) [12]: 89%
Population Pyknosed Nuclei (%) [12]: 34%
Population Tubulin-Different-Phenotype (%) [12]: 85%
Total Cell Count [12]: 207
